UPR CHOP act: apoptotic UPR (CHOP) activation; CHO-CHOP luciferase reporter, luminescence; percent of tunicamycin response over DMSO baseline; activation, % at 10 µM; 330,000 compounds, 0.34% hits;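 active = at 10 µM dose, activation of 40% or more, normalized to positive control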;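 also: 100% = tunicamycin at 10 µg/mL and 0% = DMSO alone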
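measured by = luciferase luminescence | assay system = CHO-CHOP cells, stable luciferase reporter of PERK-eIF2a-CHOP signalling | amount = 500 reporter cells seeded per well | timing = 6 h compound exposure at 37 °C after overnight seeding | controls = positive tunicamycin 10 µg/mL, negative DMSO alone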
Jurkat NFkB inh: lowers PMA/ionomycin-induced NF-kB signal in Jurkat cells; inhibition, % at 4 µM; AID 435003; PMA/ionomycin-induced NF-kB luciferase reporter, luminescence; 330,000 compounds, 0.53% hits; in the data active = inhibition above about 50%
697 NFkB inh: inhibitors of the PMA/ionomycin-induced NF-kB reporter in 697 B cells; 697 B-cell NF-kB luciferase reporter, 16 h; inhibition, % at 4 µM; 330,000 compounds, 0.33% hits; in the data active = inhibition above about 35%
CHOP inh: blocks CHOP induction under ER stress | AID 2732 | 220,000 compounds, 3.8% hits | CHO-K1 CHOP-promoter luciferase, tunicamycin-induced, 15-18 h | inhibition, % at 10 µM;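 active = compounds that reduced the stress-induced luciferase reporter signal by more than about 70% of percent inhibition, limit read from the data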;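 also: 0% = tunicamycin plus vehicle and 100% = wells without tunicamycin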
UPR XBP1 act: activators of adaptive arm of unfolded protein response (XBP1); CHO-XBP1 luciferase reporter, IRE1-XBP1 UPR activation, luminescence; percent of tunicamycin response, DMSO as zero; activation, % at 20 µM; 330,000 compounds, 0.33% hits; AID 463104;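 active = versus positive control, 20 µM dose yields 30% or more activation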;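 also: 100% = tunicamycin at 10 µg/mL and 0% = DMSO only wells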
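Material: CHO cell line with stable XBP1 luciferase reporter; buffer or medium: F12 medium containing 10% fetal bovine serum; compound: single point, 20 µM final compound, 1% DMSO; incubation: 6 h treatment, 37 °C; measured by: glow luminescence from Steady-Glo reagent; evaluation: activation, % of tunicamycin; control set: tunicamycin high, DMSO low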
Jurkat NFkB conf: lowers PMA/ionomycin-induced NF-kB signal in Jurkat cells; shares compounds with Jurkat NFkB inh; Jurkat NF-kB luciferase, 16 h; inhibition, % at 4 µM; 2,700 compounds, 27% hits; AID 435020;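 active = inhibition reaching about 45% at 4 µM in either replicate, limit read from the data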;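 also: plate controls were PMA/ionomycin stimulated DMSO wells for no effect and unstimulated DMSO wells for full effect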
Active calls of the source: *; / = no result given. The sample as a whole holds a higher share of hits than the screen did.

SMILES	UPR CHOP act	Jurkat NFkB inh	697 NFkB inh	CHOP inh	UPR XBP1 act	Jurkat NFkB conf
CC(C)(C)OC(=O)NCCCCCc1cn(CC(=O)NCCCCCCCCCCC(=O)N2CCN(C(=O)OC(C)(C)C)CC2)nn1	6	55*	-13	/	-2	56*
COc1cc2c(c(OC)c1OC)-c1ccc(OC)c(=O)cc1[C@@H](N(C)CC#CCO)CC2	2	63*	-244	/	6	62*
CC1(c2ccc3ccccc3c2)NC(=O)N(CC(=O)Nc2ncccc2O)C1=O (centres undefined)	0	0	4	/	-1	/
COc1ccc2cc(-c3ccccc3F)ncc2c1	3	-186	-229	/	-3	-109
COc1ccccc1-c1nnc2n1N=C(c1ccc(O)c(O)c1)CS2	-2	81*	16	-34	17	55*
CCOC(=O)C1=C(COC(=O)Cc2ccccc2F)NC(=O)NC1C (centres undefined)	-1	-24	-19	/	-2	/
CN1/C(=C\C(=O)C[n+]2cccc(Br)c2)C(C)(C)c2ccccc21	-2	42	22	6	-4	/
COc1ccccc1CCNS(=O)(=O)c1cc2c3c(c1)CCN3C(=O)CC2	0	12	10	/	-3	/
CSCCC(NC(=O)c1ccccc1Cl)C(=O)NC1CCN(Cc2ccccc2)CC1 (centres undefined)	1	9	-18	/	-2	/
Nc1nc(N)c(N=O)c(OCC2CCCCC2)n1	4	4	-13	/	1	/
Cc1cc(C(=O)N2CC=C(c3ccccc3)CC2)c2ccccc2n1	1	67*	-16	/	-2	45
CN1/C(=C/c2cccc[n+]2C)Sc2ccccc21	0	71*	13	/	4	6
COc1ccccc1Oc1ccc(-c2cnc3ccccc3n2)cc1[N+](=O)[O-]	2	59*	-70	16	-3	-3
O=C(N/N=C/c1c(O)ccc2ccccc12)Nc1ccccc1	1	1	-32	/	2	/
COc1cc(OC)cc(C(=O)Nc2c(C)nn(-c3ccccc3)c2C)c1	-2	19	-2	-4	-2	/
COc1ccc(S(=O)(=O)Nc2ccc(-c3ccc4nnc(C)n4n3)cc2)c(OC)c1	-1	2	32	/	1	/
Cn1c(=O)c(C(=O)CN2CCc3ccccc32)c(N)n(Cc2ccccc2)c1=O	1	2	-27	47	0	/
CCOC(=O)/C(C#N)=C/c1cc2ccccc2nc1Cl	-1	-1	14	8	-2	/
Cc1cccnc1NC(=O)c1ccc(NS(=O)(=O)/C=C/c2ccccc2)cc1	-2	16	11	/	-1	/
COc1ccc(NC(=O)CSc2nc(SC)ns2)cc1	3	-154	-58	/	5	-45
CC(C)C(=O)Nc1ccc(-c2nc3cccnc3o2)cc1	-2	-93	-198	-11	-3	/
Nc1ncn([C@@H]2O[C@H](CO)[C@@H](O)[C@H]2O)c(=O)n1	25	80*	-116	-14	6	85*
C=CCCC(=O)Nc1nc(C)c(-c2csc(Nc3ccccc3OC)n2)s1	1	53*	-37	55	2	16
Cc1ccc(Nc2cc(C)nn2-c2nc(C)cc(=O)[nH]2)cc1	190*	97*	-107	/	-3	68*
O=C(Nc1ccc2c(c1)OCCO2)c1ccc(Cl)c(Cl)c1	5	-151	-45	/	-4	-132
SMILES	UPR CHOP act	Jurkat NFkB inh	697 NFkB inh	CHOP inh	UPR XBP1 act	Jurkat NFkB conf
CCCc1cc(C(=O)N/N=C/c2ccc(CC)s2)c2ccccc2n1	-1	56*	-30	42	0	48
CC12CCC(=O)C=C1CCC1C2C(=O)CC2(C)C1CC[C@]2(O)C(=O)CO (some centres undefined)	-1	-16	18	/	-3	/
NC(=O)c1ccccc1NC(=O)/C=C/c1ccc(Cl)cc1	5	-177	-110	27	2	-73
CCCN1CCC(=O)N(CCSc2ccc(OC)cc2)CC1	1	54*	-2	-18	0	18
CCOC(=O)c1cc(-c2ccccc2C)n(CC2CC(c3cccc([N+](=O)[O-])c3)=NO2)n1 (centres undefined)	0	12	2	/	-5	/
Cc1cccc(C)c1NC(=O)CN1CCN(C(=O)c2ccc(OCc3cn4ccccc4n3)cc2)CC1	-1	-9	-4	/	-2	/
CCC(Oc1cc(Cl)ccc1Cl)C(=O)N1CCCN(C)CC1 (centres undefined)	2	0	7	/	-5	/

Screening data: PubChem, several laboratories
